Published values of several laboratories.
Protocols differ between the studies behind these lines.

| SMILES | assay | test system | conditions | quantity | result |
| --- | --- | --- | --- | --- | --- |
| OCc1nc2ccc(NCc3ccc(C(F)(F)F)cc3)cc2[nH]1 |  | male BALB/c mouse, plasma | oral, 10 mg/kg | MRT(0-inf) | 1.9 h |
| O=c1c2c([nH]c3cc(OCc4ccc(OC(F)(F)F)cc4)ccc13)CCCC2 | metabolic stability | human, liver microsomes | 1 µM, pH 7.4 | half-life | 0.627 h |
| CCN(CC)CCNC(=O)c1c(C)[nH]c(/C=C2\C(=O)Nc3ccc(F)cc32)c1C | metabolic stability | human, liver microsomes | 1 µM, pH 7.4 | half-life | 27.1 h |
| CC[C@H](C)[C@H](NC(=O)[C@@H]1CCCN1C(=O)CNC(=O)[C@H](Cc1ccccc1)NC(=O)[C@H](CC(N)=O)NC(=O)[C@H](CC(N)=O)NC(=O)[C@H](CO)NC(=O)[C@H](CO)NC(=O)[C@H](Cc1c[nH]cn1)NC(=O)[C@H](CCCNC(=N)N)NC(=O)[C@H](CC(C)C)NC(=O)[C@H](Cc1ccccc1)NC(=O)[C@H](CCC(=O)O)NC(=O)[C@H](C)NC(=O)[C@H](CC(C)C)NC(=O)[C@H](CCCNC(=N)N)NC(=O)[C@H](CCC(N)=O)NC(=O)[C@@H](NC(=O)[C@H](C)NC(=O)[C@@H]1CSSC[C@H](NC(=O)[C@H](CCCCN)NC(=O)CC[C@H](NC(=O)CCCCCCCCCCCCCCCCCCC(=O)O)C(=O)O)C(=O)N[C@@H](CC(N)=O)C(=O)N[C@@H]([C@@H](C)O)C(=O)N[C@@H](C)C(=O)N[C@@H]([C@@H](C)O)C(=O)N1)[C@@H](C)O)C(=O)N[C@@H](CC(C)C)C(=O)N1CCC[C@H]1C(=O)N1CCC[C@H]1C(=O)N[C@H](C(=O)N[C@@H](CC(N)=O)C(=O)N[C@H](C(=O)NCC(=O)N[C@@H](CO)C(=O)N[C@@H](CC(N)=O)C(=O)N[C@H](C(=O)N1CCC[C@H]1C(N)=O)[C@@H](C)O)C(C)C)[C@@H](C)O |  | cynomolgus monkey, plasma | subcutaneous, 20 nmol/kg, single dose | AUC(0-inf) | 39.3 µM·h |
| CCOC(=O)C1=C(CN2CCC[C@@H]2C(=O)Nc2ccc(B(O)O)cc2)NC(c2nccs2)=N[C@H]1c1ccc(F)cc1Br |  | CD-1 mouse, plasma | intravenous, 2 mg/kg | MRT(0-inf) | 0.57 h |
| COC1=CC(c2ccc[nH]2)=N/C1=C\c1[nH]c(Cc2ccc(OC(F)(F)F)cc2)cc1Cc1ccc(OC(F)(F)F)cc1 |  | male CD-1 mouse, plasma | oral, 40 mg/kg, single dose | MRT(0-t) | 23.1 h |
| NCc1cc2c(cc1F)C(=O)N(C1CCC(=O)NC1=O)C2 (stereo not shown) |  | male cynomolgus monkey, plasma | oral, 0.3 mg/kg | AUC(0-inf) | 5.5 ng·h/mL |
| Cc1nc2ccc(OCc3ccc(C(F)(F)F)cc3)cc2[nH]1 |  | male BALB/c mouse, plasma | intravenous, 1 mg/kg | MRT(0-inf) | 1.54 h |
| CCCCCCOc1ccc2c(=O)c3c([nH]c2c1)CCCC3 | metabolic stability | human, liver microsomes | 1 µM, pH 7.4 | half-life | 0.25 h |
| COC1=CC(c2ccc[nH]2)=N/C1=C\c1cc(Cc2ccc(OC(F)(F)F)cc2)c(C)[nH]1.Cl |  | male CD-1 mouse, liver | oral, 40 mg/kg, single dose | MRT(0-t) | 34.8 h |
